According to the EternaBench riboswitch data:

System: MS2 coat protein
Assay: apparent Kd, MS2 coat protein; higher = weaker binding; RNA-MaP array; FMN 200 µM where present
In short: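 Stalled E. coli RNA polymerase transcribed each design on Illumina sequencing-chip clusters. The clusters were titrated with SNAP-549-labelled MS2 coat protein, starting at 0.7 or 1.5 nM and doubling up to 3 µM, first without ligand and then with constant ligand, in 100 mM Tris-HCl pH 7.5, 80 mM KCl, 4 mM MgCl2, BSA, DTT, yeast tRNA and Tween-20. Green signal was normalised to red-channel RNA signal and to the control-cluster median Fmax. The apparent Kd is the median of filtered binding-curve fits made for each cluster.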

[1] = designed as: ON switch for flavin mononucleotide, no ligand
[2] = ligand present: flavin mononucleotide, designed as: ON switch for flavin mononucleotide
[3] = designed as: OFF switch for flavin mononucleotide, no ligand
[4] = ligand present: flavin mononucleotide, designed as: OFF switch for flavin mononucleotide

| Sequence | apparent Kd [1] | apparent Kd [2] | apparent Kd [3] | apparent Kd [4] |
| --- | --- | --- | --- | --- |
| UCAUAUAUACAAGGAUAUCAAUUAUUUACACAUCCUACAUGAGGAUCACCCAUGUUUUAAUAUUUUGAGAAGGUGUAAUGUCGG | 24 nM | 30.7 nM | – | – |
| UCAUCAACGGGCGGGUCGGUUGGACAUGAGGAUCACCCAUGUAGAAGGACCGGUGGACUCCGGCGGUAGGAUAUACAUAUGGUG | – | – | 29.2 nM | 36.7 nM |
| UCAUGGUAGCAGGAUAUGCUUGUAAUUUUUUAUGCAGAAGGGCUUACAUGAGGAUCACCCAUGUGUUAGGUCUA | – | – | 43.4 nM | 66.2 nM |
| UCAUGUAUGUAGGAUAUCGAUGUCUUCGGACAUCGAGAAGGACGUACAUGAGGAUCACCCAUGUAACUUGCAUG | – | – | 17.9 nM | 16.6 nM |
| UCAUUAUAAAUCCAUCAUAACUACAUGAGGAUCACCCAUGUGCAGGAUAUCGAUUAUUUAACUAACGAGAAGGGCAUUUACAGA | – | – | 50.1 nM | 169 nM |
| UCAUUUAUUACAGGAUAUGUUAGUAUACAGUUGUUUGGUUAUUACAUAUUAACAGAAGGGUAGAACAUGAGGAUCACCCAUGUA | 95.7 nM | 52.3 nM | – | – |
| UCAUUUCAGUAAGGAUAUUAAAACAUGACGAUACAUGAGGAUCACCCAUGUUAAGAAGGUACUAAUACAUAUAAUGCAAUGUUC | – | – | 16 nM | 15 nM |
| UCAUUUCUGUAAGGAUAUAUAAACAUGACGAUACAUGAGGAUCACCCAUGUAUAGAAGGUACAAAUACAUAUAAUGCAAUGUUC | – | – | 16.9 nM | 12.9 nM |
| UCCAAACCGUAGAAGGGUGACAUGAGGAUCACCCAUGUGCAGCAGCCGUGAACGGCCAUGCUGCCACAGGAUAUACGGAGGAGU | 28.9 nM | 67.3 nM | – | – |
| UCCACUGCUGAGAAGGGAUACGGCUGGGUCGCAUCAGGAUAUCGAUACAGUGCAGCAUGAGGACAUGAGGAUCACCCAUGUGUG | 81 nM | 27 nM | – | – |
| UCCACUGCUGAGAAGGGAUACGUUUGGGUCGCAUCAGGAUAUCGAUACAGUGCAGCAUGAGGACAUGAGGAUCACCCAUGUGUG | 140 nM | 29.5 nM | – | – |
| UCCUACAUGGGAGGAUAUGGGAAGAUACAUGAGGAUCACCCAUGUUUAAGAAUGCCGAGAGGCAACUAGAAGGCCCAUGUAGGU | 876 nM | 54.4 nM | – | – |
| UCCUGGCGAGGAUAUACAAAGUUUUUCACGUUUUGUUUCGAACAUGAGGAUCACCCAUGUAGAAGGUGCUACUG | – | – | 62.6 nM | 52.8 nM |
| UCCUUACUGGUCAGGAUAUACAUUCGCUACUCCUUGUAGAAGGGACAUGAGGAUCACCCAUGUACUUUACAUUC | – | – | 17.4 nM | 18.9 nM |
| UCGAAGAAUGCAGGAUAUACAUGAGGAUCACCCAUGUCACGGUCGGCUUCUGUAGAAGGGCACUUACCCAGGUAAAUUGCUUGG | – | – | 5.39 nM | 5.81 nM |
| UCGACGAAAGUCGAACGAUGUAGCAGAAGGACAUGAGGAUCACCCAUGUCAGCUGUAACAGCCAUGUAGGAUAUGCUACAUCGU | – | – | 4.51 nM | 5.53 nM |
| UCGAUCGGAGGAUAUACUAAUACAACUACUGAAGUGUCAAAACAUGAGGAUCACCCAUGUAGAAGGCCGAUAUA | – | – | 21.8 nM | 24.3 nM |
| UCGCCAGGUACAGGAUAUGUGGAUCAGUUAAGUAACUUACUGAACAUGAGGAUCACCCAUGUAUCACAGAAGGGUGCCUCAAAA | 164 nM | 11.1 nM | – | – |
| UCGCUGCGAGGAUAUACGUUUGCGCGUUUUCGUUUGCGCGUACAUGAGGAUCACCCAUGUAGAAGGCGCGCGGC | – | – | 14.3 nM | 14.8 nM |
| UCGGCGCGAGGAUAUACGUUUGCUUUUUUUUGUCUUUGUGUACAUGAGGAUCACCCAUGUAGAAGGCGCGCCGC | – | – | 21.3 nM | 36.7 nM |
| UCGGCGCGAGGAUAUGCGGCUUGUGCUUCGGGCCCUCGCGUACAUGAGGAUCACCCAUGUAGAAGGCGCGCCGC | – | – | 120 nM | 91.7 nM |
| UCGUAUAUACAAGGAUAUCAAUUAUUGCUAAAUACAACAUGAGGAUCACCCAUGUAACUAUGGAGUGAGAAGGUGUAAUGACUU | 740 nM | 603 nM | – | – |
| UCGUGAAUAGAGGAUAUAUUAAUAUUUAAAACAAUAGAAGGCUAAACAUGAGGAUCACCCAUGUAAAUGGUUUU | – | – | 28.1 nM | 116 nM |
| UCGUGUUAUACAGGAUAUGUUUAGGUUUAUUCAUUCAGUUAUUAAUUUAUGACAGAAGGGUAUACAUGAGGAUCACCCAUGUCA | – | – | 761 nM | 306 nM |
| UCUAUGAAGAUUCGUCAAUACAGUUAGGAUAUGAGAGACAUGAGGAUCACCCAUGUGCAUGUUGAUUAGAAGGAACAAUUAUCU | – | – | 20.9 nM | 19.3 nM |
| UCUCGAUGUGUAGGAUAUCUGAUUACUAUGACAAGAGAAGGGCACAUGAGGAUCACCCAUGUGGAGGACCACUGGUUCAGAUUA | – | – | 31.2 nM | 49.3 nM |
| UCUCGGAGCAGAGGAUAUUACAUGAGGAUCACCCAUGUAUGAACCAAUAGCUGGAAACAGCAAUGUAAGAAGGCUGCUCCGACA | – | – | 12.4 nM | 169 nM |
| UCUGCAUAGUCAGGAUAUGCAAAGUAAGCUAUGGAAACAUAGCUUACAACAUGAGGAUCACCCAUGUAGAAGGGACUGUGCAGA | – | – | 14.1 nM | 13 nM |

| Sequence | apparent Kd [1] | apparent Kd [2] | apparent Kd [3] | apparent Kd [4] |
| --- | --- | --- | --- | --- |
| UCUGCCGCCGUGAGGAUAUGCCCGCGAAAACGCGGGCAGAAGGCACAUGAGGAUCACCCAUGUCCCGCGGUUUU | – | – | 16.1 nM | 36.7 nM |
| UCUGGAGCAGGAUAUGCAUUCGUGCUUCGGCACGUAAGGUCACAUGAGGAUCACCCAUGUAGAAGGGCUCCAGA | – | – | 19.2 nM | 34 nM |
| UCUGUCGUUGUGAGGAUAUGCCCAAAUAAAAGCGGGCAGAAGGCACAUGAGGAUCACCCAUGUCCUGCGGUUUU | – | – | 21.4 nM | 237 nM |
| UCUUAUUGCAAGGAUAUGCAAAUUAUUAUUAAAGCAGAAGGUGCAACAUGAGGAUCACCCAUGUUUCCGGGAAA | – | – | 25.2 nM | 104 nM |
| UCUUAUUGCAAGGAUAUGCAAAUUAUUAUUAAUGCAGAAGGUGCUACAUGAGGAUCACCCAUGUUUCCGGGUUU | – | – | 45 nM | 161 nM |
| UCUUGACAUGAGGAUCACCCAUGUCAGGAUAUAGUAGGACAAAUAAAUAAAAGUUCUACUAGAAGGGAUAUGGG | – | – | 24.9 nM | 46.8 nM |
| UCUUUAUAGAUCCAUUUUAACUACAUGAGGAUCACCCAUGUGCAGGAUAUCGAUUGUUUUACUUUCGAGAAGGGCAAAUUCAGC | – | – | 57.6 nM | 131 nM |
| UCUUUGUGAGGAUAUCAGUAGUAAAUAAAUAAAAUUACUACUGAGAAGGCACAUGAGGAUCACCCAUGUUCCUU | – | – | 12.1 nM | 24.4 nM |
| UGAAACUACGAGAAGGACAUGUGGUCCUUCAGUUACAUGAGGAUCACCCAUGUAGGAUAUCGUAGUUUCAGGAUCGUGAGAUCA | – | – | 34.7 nM | 14.6 nM |
| UGAAAUCAUGUAGGAUAUGCAUGGCGAAGCUACGCAGAAGGACAUGAGGAUCACCCAUGUUAUAGCUACCCAGUUAGGUGGCAA | – | – | 145 nM | 157 nM |
| UGAAAUCAUGUAGGAUAUGCAUGGCGAAGCUACGCAGAAGGACAUGAGGAUCACCCAUGUUCUAGCGUCUGAGUACAGAUGCAA | – | – | 19.6 nM | 64.9 nM |
| UGAACAAUGUAGAAGGCCCAUAUUUAUAUAUAGGGAGGAUAUACAUGAGGAUCACCCAUGUAAAGAGCAAGAGGAUUUGACAGA | – | – | 10.4 nM | 22.2 nM |
| UGAACUCAUGUAGGAUAUGCAUGGCGAAGCUACGCAGAAGGACAUGAGGAUCACCCAUGUUCUAGCGUCUGAGUACAGAUGCAA | – | – | 148 nM | 118 nM |
| UGACACAUGAGGGUCUCCCAUGACAUGAGGAUCACCCAUGUGCAGGAUAUACGUGUGAUGGUAUAGUAGAAGGGCACUCUAUGU | – | – | 46.4 nM | 65.8 nM |
| UGACUAGUAAUGUAUCGAAAGAUCACAUGAGGAUCACCCAUGUAGGAUAUGAGCAGAAAAUCUGCUCAGAAGGACAUGCUAGUC | – | – | 5.9 nM | 7.36 nM |
| UGAGACCUCACAGGAUAUGCUGGACUUUGUCCAGCAGAAGGGUGAAAACAUGAGGAUCACCCAUGUAUGGUCUCCAAAUUUAAG | 191 nM | 12.7 nM | – | – |
| UGAGCAAGAGGAUAUACAAGGCGACCGUGAGGUCGAGGGUUACAUGAGGAUCACCCAUGUAGAAGGCUUGUUCU | – | – | 37.1 nM | 323 nM |
| UGAGCAAGAGGAUAUACAAGGCGACCGUGAGGUCGAGGUUUACAUGAGGAUCACCCAUGUAGAAGGCUUGUUCU | – | – | 17.2 nM | 38.9 nM |
| UGAGCGCACGAGAAGGGCGGGUUCACGGGCUCCUGACGAGACAUGAGGAUCACCCAUGUAACCACGCAGGAUAUCGACCGGAUC | – | – | 20.9 nM | 141 nM |
| UGAUACCAAGGAUAUACAUGAGGAUCACCCAUGUCGGACCGAUGUGUCUCCUCCUGCUGUAGAAGGUGGAAAAU | – | – | 39.9 nM | 55.6 nM |
| UGAUAGGACAGAGGAUAUACCGAUAGGAUCUACUAUCGAACAAUUCUCACAUGAGGAUCACCCAUGUAGAAGGCUGUCCUAUCU | – | – | 15.8 nM | 30.2 nM |
| UGAUAGGACAGAGGAUAUACGUAUAAUUCCUUCAACAUGAGGAUCACCCAUGUAGAAGGCUGUCCUAUCUAAGUCGGAAACGAC | – | – | 4.81 nM | 5.33 nM |
| UGAUAGGACAGAGGAUAUACGUGCUAGAGAUACUAGCAAAGUUUCCUGACAUGAGGAUCACCCAUGUAGAAGGCUGUCCUAUCU | – | – | 6.56 nM | 20.9 nM |
| UGAUAGGACAGAGGAUAUGCCGAUAGGAUUUACUAUCGAAGAAUCCUCACAUGAGGAUCACCCAUGUAGAAGGCUGUCCUAUCU | – | – | 7.36 nM | 35.9 nM |
| UGAUCCGCAUCGGCGCACAAGACAUGAGGAUCACCCAUGUACAGAAGGCGAAAAGCGAAGGCGGUCGAGGAUAUGUACCUACGG | – | – | 6.92 nM | 15.7 nM |
| UGAUCUAUGUAGAAGGCCCAUAUCUAUAUUUAGGGAGGAUAUACAUGAGGAUCACCCAUGUAUAGAGCGGGUGGACCCGUCACC | – | – | 26.7 nM | 62.1 nM |
| UGAUCUUUUGUUAGGAUAUGCUGGCUGAAAAGUCAGCAGAAGGGACAUGAGGAUCACCCAUGUUCUCUCUUUUU | – | – | 9.66 nM | 13.6 nM |
